# Experimental data collected from several papers.
# Compare with care: the assays were run in different laboratories.
Compound,tested on,assay,test system,conditions,measurement,value
NNC(=O)c1ccncc1,Mycobacterium tuberculosis variant bovis BCG,microbial growth,BCG,,MIC90,0.24 µg/mL
c1ccc([Se][Au]=[c]2n(C3CCCCC3)ccn2C2CCCCC2)cc1,HT-29,"cell growth or viability, crystal violet",,,IC50,1.1 µM
NCC[C@H](O)C(=O)N[C@@H]1C[C@H](N)[C@@H](O[C@H]2O[C@H](CN)[C@@H](O)[C@H](O)[C@H]2O)[C@H](O)[C@H]1O[C@H]1O[C@H](CO)[C@@H](O)[C@H](N)[C@H]1O,Mycobacterium tuberculosis variant bovis BCG,microbial growth,BCG,,MIC50,0.32 µg/mL
N#Cc1nc[n]([Au][PH](c2ccccc2)(c2ccccc2)c2ccccc2)c1C#N,IMR-90,"cell growth or viability, MTT",,48 h,IC50,64 µM
C[C@H]1COc2c(N3CCN(C)CC3)c(F)cc3c(=O)c(C(=O)O)cn1c23,Klebsiella pneumoniae,microbial growth,ATCCBAA1705,drug-resistant strain,MIC,> 8 µg/mL
[H]/N=C(/N)N[C@H]1[C@H](O)[C@@H](O)[C@H](O[C@@H]2O[C@@H](C)[C@](O)(C=O)[C@H]2O[C@@H]2O[C@@H](CO)[C@H](O)[C@@H](O)[C@@H]2NC)[C@@H](N/C(N)=N\[H])[C@@H]1O,Klebsiella pneumoniae,"microbial growth, broth dilution",ATCC43816,,MIC,2 µg/mL
Clc1nc[n]([Au][PH](c2ccccc2)(c2ccccc2)c2ccccc2)c1Cl,IMR-90,"cell growth or viability, MTT",,48 h,IC50,54.9 µM
C[C@@H](O)[C@H]1C(=O)N2C(C(=O)O)=C(S[C@@H]3CN[C@H](C(=O)N(C)C)C3)[C@H](C)[C@H]12,Klebsiella pneumoniae,microbial growth,ATCCBAA1705,drug-resistant strain,MIC,> 8 µg/mL
N.N.[Cl][Pt][Cl],CA46,"cell growth or viability, ATP luminescence",,"10 µM, 72 h",inhibition,95%
